Laboratory results from article PMC10060059 (Thrombosis and Haemostasis, 2023).
Where two headings read alike, the source gives them in different places. Marks after values point to notes of the source that are not given here.

Tests used:
[1] = Rivaroxaban/apixaban plasma concentrations; type: in vivo, human; details: for Effect of creatinine clearance on Cmax, multivariate analysis / Effect of creatinine clearance on Cmax, univariate analysis / Effect of creatinine clearance on Cmin, multivariate analysis / Effect of creatinine clearance on Cmin, univariate analysis: per decrease of 10 mL/min
[2] = cited from earlier work
[3] = test system: thrombin generation; assay: Thrombin generation on ST-Genesia; type: biochemical, human
[4] = Six-month clinical follow-up; type: in vivo, human; details: 6-month follow-up
Outline: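 Bleedings (site, severity), thromboembolic events (site) and deaths were recorded. Two geriatricians blinded to PK/PD data classed bleeds as major or nonmajor clinically relevant, and minor bleeds were not systematically recorded. Rates were given per DOAC group.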

[5] = 2.5 mg b.i.d. vs. 5 mg b.i.d., listed as apixaban
[6] = CYP3A4/5 modulator in addition to amiodarone
[7] = full dose: rivaroxaban 20 mg o.d., apixaban 5.0 mg b.i.d.
[8] = reduced dose: rivaroxaban 15 mg o.d., apixaban 2.5 mg b.i.d.
[9] = rivaroxaban 15 mg o.d., apixaban 2.5 mg b.i.d.
[10] = STG-ThromboScreen without thrombomodulin
[11] = for halved concentrations, STG-ThromboScreen without thrombomodulin
[12] = per decrease of 10 mL/min, STG-ThromboScreen without thrombomodulin
[13] = P-gp modulator in addition to amiodarone

## COc1ccc(-n2nc(C(N)=O)c3c2C(=O)N(c2ccc(N4CCCCC4=O)cc2)CC3)cc1 [Apixaban, apixaban]
[1]; 2.5 mg b.i.d. vs. 5 mg b.i.d.
  Effect of dose regimen on Cmax, multivariate analysis: +64.8% ^e [16.6; 132.9]
  Effect of dose regimen on Cmax, univariate analysis: +44.9% ^e [7.14; 96.1]
  Effect of dose regimen on Cmin, multivariate analysis: +54.8% ^e [6.65; 124.6]
  Effect of dose regimen on Cmin, univariate analysis: +45.6% ^e [4.7; 102.6]
[1]; [5]
  Effect of dose regimen on Cmax, multivariate analysis: +64.8%
  Effect of dose regimen on Cmax, univariate analysis: 44.9%
  Effect of dose regimen on Cmin, multivariate analysis: +54.8%
  Effect of dose regimen on Cmin, univariate analysis: 45.6%
[1]; [6]
  Effect of CYP3A4/5 modulator on Cmin, univariate analysis: +20.8% [−9.8; 61.7]
[1]; amiodarone intake
  Effect of amiodarone on Cmax, multivariate analysis: +79.3% [5.5; 204.7]
  Effect of amiodarone on Cmax, univariate analysis: +43.5% [7.9; 90.9]
  Effect of amiodarone on Cmin, univariate analysis: +14.4% [−18.5; 60.5]
[1]; amiodarone intake, listed as apixaban
  Effect of amiodarone on Cmax, univariate analysis: +43.5%
[1]; female gender
  Effect of female gender on Cmax, multivariate analysis: +28.7% [−4.5; 73.4]
  Effect of female gender on Cmax, univariate analysis: +44.0% [7.4; 93.1]
  Effect of female gender on Cmin, univariate analysis: +15.7% [−14.9; 57.1]
[1]; female gender, listed as apixaban
  Effect of female gender on Cmax, univariate analysis: +44.0%
[1]; [7]
  inter-individual variability of Cmax (coefficient of variation): 47%
  inter-individual variability of Cmin (coefficient of variation): 68%
[1]
  Effect of creatinine clearance on Cmax, multivariate analysis: +4.5% ^b [−3.0; 11.4]
  Effect of creatinine clearance on Cmax, univariate analysis: +3.3% ^b [−4.28; 10.31]
  Effect of creatinine clearance on Cmin, multivariate analysis: +4.5% ^b [−4.9; 13.1]
  Effect of creatinine clearance on Cmin, univariate analysis: +4.6% ^b [−4.2; 12.7]
[1]; per mutated allele
  Effect of ABCB1 3435C > T on Cmax, multivariate analysis: +10.1% ^d [−8.3; 25.3]
  Effect of ABCB1 3435C > T on Cmax, univariate analysis: +2.1% ^d [−18.7; 19.3]
  Effect of ABCB1 3435C > T on Cmin, univariate analysis: +14.8% ^d [−4.1; 30.3]
[1]; per mutated allele, listed as apixaban
  Effect of ABCB1 3435C > T on Cmin, univariate analysis: +14.8%
[1]; [8]
  inter-individual variability of Cmax (coefficient of variation): 46%
  inter-individual variability of Cmin (coefficient of variation): 61%
[1]; [9]
  patients above the 95th percentile of SmPC values at Tmin: 9.7%
  patients below the 5th percentile of SmPC values at Tmin: 9.7%
[2]; ARISTOTLE patients (median age 70 years) receiving 2.5 mg b.i.d.
  median Cmax: 123 ng/mL
[2]; SmPC, ARISTOTLE data set, mean age 70 years
  inter-individual variability of concentrations: around 30%
[3]; STG-DrugScreen and STG-ThromboScreen without TM
  association of ETP with DOAC concentrations: ETP was associated with apixaban concentrations
[3]; [10]
  Effect of amiodarone on peak height at Tmax, multivariate: −26.0% [−91.8; 564.1]
  Effect of amiodarone on peak height at Tmax, univariate: +3.7% [−58.7; 160.1]
  Effect of amiodarone on peak height at Tmin, multivariate: −57.47% [−83.2; 7.9]
  Effect of amiodarone on peak height at Tmin, univariate: −37.2% [−60.0; −1.5]
  Effect of heart failure on peak height at Tmax, multivariate: −9.2% [−62.9; 122.6]
  Effect of heart failure on peak height at Tmax, univariate: −26.7% [−66.7; 61.4]
  Effect of heart failure on peak height at Tmin, multivariate: +0.84% [−30.8; 46.9]
[3]; STG-ThromboScreen without thrombomodulin, listed as apixaban
  Effect of amiodarone on peak height at Tmin, univariate: −37.2%
[3]; [11]
  Effect of plasma concentrations on peak height at Tmax, multivariate: +86.8% ^a [−0.48; 250.5]
  Effect of plasma concentrations on peak height at Tmin, multivariate: +32.7% ^a [8.28; 62.59]
  Effect of plasma concentrations on peak height at Tmin, univariate: 37.1% ^a 13.1; 66.2]
[3]; [12]
  Effect of creatinine clearance on peak height at Tmax, multivariate: +2.4% ^b [−17.9; 27.8]
  Effect of creatinine clearance on peak height at Tmax, univariate: +0.42% ^b [4.70; 36.9]
  Effect of creatinine clearance on peak height at Tmin, univariate: 1.7% ^b [−10.7; 15.8]
[4]
  death rate: 18.9%
  thromboembolic event rate: 3.6%

## O=C(NC[C@H]1CN(c2ccc(N3CCOCC3=O)cc2)C(=O)O1)c1ccc(Cl)s1 [Rivaroxaban, rivaroxaban]
[1]; 15 mg o.d. vs. 20 mg o.d.
  Effect of dose regimen on Cmax, multivariate analysis: 29.4% ^a [−14.2; 95.2]
  Effect of dose regimen on Cmax, univariate analysis: +20.3% ^a [−16.7; +73.5]
  Effect of dose regimen on Cmin, multivariate analysis: −3.2% ^a [−35.1; 44.6]
  Effect of dose regimen on Cmin, univariate analysis: −3.8% ^a [−35.1; +42.6]
[1]; 15 mg o.d. vs. 20 mg o.d., listed as rivaroxaban
  Effect of dose regimen on Cmax, univariate analysis: +20.3%
[1]; [6]
  Effect of CYP3A4/5 modulator on Cmax, multivariate analysis: +10.6% [−23.1; 58.9]
  Effect of CYP3A4/5 modulator on Cmax, univariate analysis: +9.5% [−21.0; 51.6]
  Effect of CYP3A4/5 modulator on Cmin, multivariate analysis: +43.1% [5.3; 94.3]
  Effect of CYP3A4/5 modulator on Cmin, univariate analysis: +31.1% [−24.7; 72.2]
[1]; [13]
  Effect of P-gp inhibitor on Cmax, multivariate analysis: −6.31% [−35.8; 36.6]
  Effect of P-gp inhibitor on Cmax, univariate analysis: −9.95% [−35.3; 25.4]
  Effect of P-gp inhibitor on Cmin, multivariate analysis: −8.7% [−34.2; 26.8]
  Effect of P-gp inhibitor on Cmin, univariate analysis: −15.9% [−37.6; 13.5]
[1]; amiodarone intake
  Effect of amiodarone on Cmax, multivariate analysis: −26.1% ^b [−75.8; 125.5]
  Effect of amiodarone on Cmax, univariate analysis: +4.73% [−31.5; 60.2]
  Effect of amiodarone on Cmin, multivariate analysis: 99.8% ^c [10.3; 262.0]
  Effect of amiodarone on Cmin, univariate analysis: +47.8% [−2.8; 109.4]
[1]; amiodarone intake, listed as rivaroxaban
  Effect of amiodarone on Cmin, univariate analysis: +47.8%
[1]; female gender
  Effect of female gender on Cmax, multivariate analysis: +11.8% [−20.8; 57.9]
  Effect of female gender on Cmax, univariate analysis: +12.2% [−17.7; 53.0]
  Effect of female gender on Cmin, multivariate analysis: −10.1% [−35.2; 22.3]
  Effect of female gender on Cmin, univariate analysis: −14.2% [−36.0; 15.1]
[1]; [7]
  inter-individual variability of Cmax (coefficient of variation): 47%
  inter-individual variability of Cmin (coefficient of variation): 37%
[1]
  Effect of creatinine clearance on Cmax, multivariate analysis: +3.4% ^b [−7.6; 15.6]
  Effect of creatinine clearance on Cmax, univariate analysis: +1.89% ^b [−8.2; 13.1]
  Effect of creatinine clearance on Cmin, multivariate analysis: +5.0% ^b [−4.9; 16.0]
  Effect of creatinine clearance on Cmin, univariate analysis: +8.1% ^b [−3.9; 15.8]
[1]; listed as rivaroxaban
  Effect of creatinine clearance on Cmin, univariate analysis: +8.1%
[1]; per mutated allele
  Effect of ABCB1 3435C > T on Cmax, multivariate analysis: +18.3% ^d [−10.9; 39.8]
  Effect of ABCB1 3435C > T on Cmax, univariate analysis: +18.3% ^d [−5.3; 36.6]
  Effect of ABCB1 3435C > T on Cmin, multivariate analysis: +10.4% ^d [−14.9; 30.1]
  Effect of ABCB1 3435C > T on Cmin, univariate analysis: +16.9% ^d [−6.6; 31.0]
[1]; per mutated allele, listed as rivaroxaban
  Effect of ABCB1 3435C > T on Cmin, univariate analysis: +16.9%
[1]; [8]
  inter-individual variability of Cmax (coefficient of variation): 49%
  inter-individual variability of Cmin (coefficient of variation): 75%
[1]; rivaroxaban 15 mg o.d., T1-T4, NVAF in-patients ≥80 years
  median Cmax: 251 ng/mL
[1]; [9]
  patients above the 95th percentile of SmPC values at Tmin: 3.1%
  patients below the 5th percentile of SmPC values at Tmin: 21.5%
[2]; Mueck et al's data
  inter-individual variability of Cmax and Cmin: around 30%
[3]; [10]
  Effect of amiodarone on peak height at Tmin, multivariate: −44.6%** [−75.1; 23.2]
  Effect of amiodarone on peak height at Tmin, univariate: −52.2%
  Effect of heart failure on peak height at Tmax, multivariate: −22.3% [−45.0; 9.8]
  Effect of heart failure on peak height at Tmax, univariate: −36.6%
  Effect of heart failure on peak height at Tmin, multivariate: −12.7% [−37.7; 22.4]
  Effect of heart failure on peak height at Tmin, univariate: −31.4% [−52.2; −1.7]
[3]; [11]
  Effect of plasma concentrations on peak height at Tmax, multivariate: –5.0% ^a [−27.9; 25.2]
  Effect of plasma concentrations on peak height at Tmax, univariate: +23.9% ^a [−11.4; 73.2]
  Effect of plasma concentrations on peak height at Tmin, multivariate: +21.0% ^a [−4.0; 52.4]
  Effect of plasma concentrations on peak height at Tmin, univariate: +38.7% ^a [12.4;71.1]
[3]; [12]
  Effect of creatinine clearance on peak height at Tmax, multivariate: −16.4% ^b [−26.3; −5.0]
  Effect of creatinine clearance on peak height at Tmin, multivariate: −6.76% ^b [−15.5; 2.8]
  Effect of creatinine clearance on peak height at Tmin, univariate: −6.1% ^b [−16.2; 5.2 ]
[4]
  death rate: 17.3%
  thromboembolic event rate: 1.0%
